# Activity calls are given as the source filed them. No cut-off for these calls is given here.
# How the values were obtained:
# [1] = system: HCT-116; assay: Cytotoxicity against human HCT116 cells assessed as growth inhibition at 40 uM after 72 hrs by CCK8 assay; type: functional; details: HCT-116, 72 h, read-out: GI
# Method in brief: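 HCT-116 cells seeded at 3000/well in DMEM with 10% FBS and allowed 24 h at 37°C in CO2. They were then treated 72 h at a single 40 uM concentration, with media-only and 1% DMSO controls. Fresh serum-free medium plus CCK-8 was added for 1 h at 37°C, and absorbance read at 450 nm as % cell survival.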
# [2] = system: HCT-116; assay: Cytotoxicity against human HCT116 cells assessed as growth inhibition after 72 hrs by CCK8 assay; type: functional, cell-based; details: HCT-116, 72 h
# Method in brief: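 HCT-116 cells seeded at 3000/well in DMEM with 10% FBS and left 24 h to adhere at 37°C in CO2. They were then exposed for 72 h to 1, 2, 5, 10, 20, 30 and 40 μM, with 1% DMSO and media-only controls. Readout was CCK-8 reduction, 1 h, absorbance at 450 nm. IC50 was taken from log concentration versus % survival curves; three experiments, quadruplicate points.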
# [3] = system: HCT-116; assay: Induction of apoptosis in human HCT116 cells assessed as nuclear condensation at 10 uM after 24 hrs by Hoechst 33342 staining based microscopic analysis; type: functional
# Method in brief: (§1)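 HCT 116 cells were plated at 20,000 per dish 24 h before treatment, then given 10 μM compound or 1% (v/v) DMSO control for 24 h. They were fixed in 1.5% glutaraldehyde in PBS for 1 h, washed with PBS, stained with 5 μg/ml Hoechst 33342 and imaged by confocal microscopy.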
# [4] = system: HCT-116; assay: Induction of apoptosis in human HCT116 cells assessed as chromatin condensation at 10 uM after 24 hrs by Hoechst 33342 staining based microscopic analysis; type: functional, cell-based; method in brief: as §1
# [5] = system: HCT-116; assay: Induction of apoptosis in human HCT116 cells assessed as plasma membrane budding at 10 uM after 24 hrs by Hoechst 33342 staining based microscopic analysis; type: functional, cell-based; method in brief: as §1
# [6] = system: HCT-116; assay: Induction of apoptosis in human HCT116 cells assessed as intact plasma membranes at 10 uM after 24 hrs by Hoechst 33342 staining based microscopic analysis; type: functional, cell-based; method in brief: as §1
# [7] = system: HCT-116; assay: Induction of apoptosis in human HCT116 cells assessed as cell shrinkage and nuclear condensation at 10 uM after 24 hrs by Hoechst 33342 staining based microscopic analysis; type: functional; method in brief: as §1
Structure (SMILES),inhibition of growth at 40 µM [1] [%],IC50 [2] [µM],Activity [3] [%],Activity [4],Activity [5],Activity [6],Activity [7] [%]
CCOC(=O)c1csc(-c2csc([C@@H](NC(=O)OC(C)(C)C)[C@@H](C)OC(C)(C)C)n2)n1,> 50,19.4,,,,,
COC(=O)c1nc(-c2csc(-c3csc(-c4coc(-c5coc([C@@H](NC(=O)OC(C)(C)C)[C@@H](C)OC(C)(C)C)n5)n4)n3)n2)oc1-c1ccccc1,> 50,18.2,,,,,
CCOC(=O)c1csc(-c2coc(-c3coc([C@@H](NC(=O)OC(C)(C)C)[C@@H](C)OC(C)(C)C)n3)n2)n1,,,12,Active,inactive,Active,
COC(=O)c1nc(-c2csc(-c3csc(-c4csc(-c5csc([C@@H](NC(=O)OC(C)(C)C)[C@@H](C)OC(C)(C)C)n5)n4)n3)n2)oc1-c1ccccc1,> 50,18.7,,,,,
COC(=O)c1coc(-c2coc([C@@H](NC(=O)OC(C)(C)C)[C@@H](C)OC(C)(C)C)n2)n1,,> 100,,,,,
CCOC(=O)c1csc(-c2csc(-c3csc([C@@H](NC(=O)OC(C)(C)C)[C@@H](C)OC(C)(C)C)n3)n2)n1,> 50,26.5,,Active,inactive,Active,30
